Source: ChEMBL document CHEMBL3232897, “Synthesis, antiproliferative and antibacterial activity of new amides of salinomycin” (Bioorg Med Chem Lett, 2014)
Values after ≈ are worked out from the molar mass of the structure shown.

Legend:
[1] = Selectivity index, ratio of IC50 for mouse BALB/3T3 cells to IC50 for human LoVo/DX cells; assay type: functional
Method in brief: (§1)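 Selectivity index is the IC50 in normal murine embryonic fibroblasts (BALB/3T3) divided by the IC50 in the respective cancer line (HL-60, HL-60/vinc, LoVo or LoVo/DX). Each IC50 is the concentration giving 50% growth inhibition. SI >1.0 is taken as favourable.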

[2] = tested on: HL-60; test: Resistance index, ratio of IC50 for human HL60/Vinc cells to IC50 for human HL60 cells; assay type: functional
Method in brief: (§2)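 Index of resistance is the IC50 in the resistant subline (HL-60/vinc or LoVo/DX) divided by the IC50 in its parental line (HL-60 or LoVo). Each IC50 is the concentration giving 50% growth inhibition. Bands are 0–2 sensitive, 2–10 moderate, above 10 strongly resistant.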

[3] = Selectivity index, ratio of IC50 for mouse BALB/3T3 cells to IC50 for human HL60/Vinc cells; assay type: functional; method in brief: as §1
[4] = tested on: HL-60; test: Antiproliferative activity against human HL60 cells; assay type: functional, cell-based
Method in brief: (§3)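 IC50 is the concentration giving 50% growth inhibition, reported as mean with SD. HL-60/vinc and LoVo/DX are drug-resistant (MDR) sublines of HL-60 and LoVo. BALB/3T3 is a normal murine embryonic fibroblast line.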

[5] = tested on: LoVo; test: Resistance index, ratio of IC50 for human LoVo/DX cells to IC50 for human LoVo cells; assay type: functional; method in brief: as §2
[6] = Antiproliferative activity against human LoVo/DX cells; assay type: functional, cell-based; method in brief: as §3
[7] = tested on: HL-60; test: Selectivity index, ratio of IC50 for mouse BALB/3T3 cells to IC50 for human HL60 cells; assay type: functional; method in brief: as §1
[8] = Antiproliferative activity against human HL60/Vinc cells; assay type: functional, cell-based; method in brief: as §3
[9] = tested on: LoVo; test: Selectivity index, ratio of IC50 for mouse BALB/3T3 cells to IC50 for human LoVo cells; assay type: functional; method in brief: as §1
[10] = tested on: BALB/3T3; test: Antiproliferative activity mouse BALB/3T3 cells; assay type: cell-based; method in brief: as §3
[11] = tested on: LoVo; test: Antiproliferative activity against human LoVo cells; assay type: functional, cell-based; method in brief: as §3
[12] = tested on: Staphylococcus aureus; test: Antibacterial activity against Staphylococcus aureus ATCC 29213; assay type: functional
[13] = tested on: Staphylococcus aureus; test: Antibacterial activity against Staphylococcus aureus ATCC 6538; assay type: functional
[14] = tested on: Staphylococcus aureus; test: Antibacterial activity against Staphylococcus aureus NCTC 4163; assay type: functional
[15] = tested on: Staphylococcus epidermidis; test: Antibacterial activity against methicillin-resistant Staphylococcus epidermidis 468/11; assay type: functional
Method in brief: (§4)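 In vitro antibacterial test on Staphylococcus strains, including MRSE clinical isolates. Read-outs were growth inhibition zone (mm) and MIC (µg/ml). Ciprofloxacin was the reference antibiotic.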

[16] = tested on: Staphylococcus epidermidis; test: Antibacterial activity against methicillin-resistant Staphylococcus epidermidis 460/11; assay type: functional; method in brief: as §4
[17] = tested on: Staphylococcus epidermidis; test: Antibacterial activity against methicillin-resistant Staphylococcus epidermidis 488/11; assay type: functional; method in brief: as §4
[18] = tested on: Staphylococcus epidermidis; test: Antibacterial activity against methicillin-resistant Staphylococcus epidermidis 461/11; assay type: functional; method in brief: as §4
[19] = tested on: Staphylococcus epidermidis; test: Antibacterial activity against methicillin-resistant Staphylococcus epidermidis 489/11; assay type: functional; method in brief: as §4
[20] = tested on: Staphylococcus epidermidis; test: Antibacterial activity against methicillin-resistant Staphylococcus epidermidis 459/11; assay type: functional; method in brief: as §4
[21] = tested on: Staphylococcus epidermidis; test: Antibacterial activity against methicillin-resistant Staphylococcus epidermidis 466/11; assay type: functional; method in brief: as §4
[22] = tested on: Staphylococcus epidermidis; test: Antibacterial activity against methicillin-resistant Staphylococcus epidermidis 469/11; assay type: functional; method in brief: as §4
[23] = tested on: Staphylococcus epidermidis; test: Antibacterial activity against methicillin-resistant Staphylococcus epidermidis 467/11; assay type: functional; method in brief: as §4
[24] = tested on: Staphylococcus epidermidis; test: Antibacterial activity against Staphylococcus epidermidis ATCC 35984; assay type: functional; method in brief: as §4
[25] = tested on: Staphylococcus epidermidis; test: Antibacterial activity against Staphylococcus epidermidis ATCC 12228; assay type: functional; method in brief: as §4
[26] = tested on: Staphylococcus epidermidis; test: Antibacterial activity against methicillin-resistant Staphylococcus epidermidis 470/11; assay type: functional; method in brief: as §4

Structure (SMILES) | IC50 [4] [µM] | IC50 [11] [µM] | Ratio IC50 [1] | Ratio IC50 [2] | Ratio IC50 [3] | Ratio IC50 [5] | IC50 [6] [µM] | Ratio IC50 [7] | IC50 [8] [µM] | Ratio IC50 [9] | IC50 [10] [µM] | further results
O=C(O)c1cn(C2CC2)c2cc(N3CCNCC3)c(F)cc2c1=O [CIPROFLOXACIN] | – | – | – | – | – | – | – | – | – | – | – | MIC [12]: 0.5 µg/mL (≈ 1.51 µM); MIC [13]: 0.25 µg/mL (≈ 0.754 µM); MIC [14]: 0.25 µg/mL (≈ 0.754 µM); MIC [15]: 16 µg/mL (≈ 48.3 µM); MIC [16]: 0.125 µg/mL (≈ 0.377 µM); MIC [17]: 16 µg/mL (≈ 48.3 µM); MIC [18]: 0.25 µg/mL (≈ 0.754 µM); MIC [19]: 0.25 µg/mL (≈ 0.754 µM); MIC [20]: 16 µg/mL (≈ 48.3 µM); MIC [21]: 2 µg/mL (≈ 6.04 µM); MIC [22]: 8 µg/mL (≈ 24.1 µM); MIC [23]: 16 µg/mL (≈ 48.3 µM); MIC [24]: 0.125 µg/mL (≈ 0.377 µM); MIC [25]: 0.25 µg/mL (≈ 0.754 µM); MIC [26]: 0.125 µg/mL (≈ 0.377 µM)
C#CCNC(=O)[C@H](CC)[C@H]1CC[C@H](C)[C@H]([C@@H](C)[C@H](O)[C@H](C)C(=O)[C@H](CC)[C@H]2O[C@]3(C=C[C@@H](O)[C@]4(CC[C@@](C)([C@H]5CC[C@](O)(CC)[C@H](C)O5)O4)O3)[C@H](C)C[C@@H]2C)O1 | 5.7 | 6.9 | 9.6 | 1.97 | 3.29 | 0.56 | 3.9 | 6.47 | 11.3 | 5.4 | 37.1 | –
CC[C@@H](C(=O)[C@@H](C)[C@@H](O)[C@H](C)[C@@H]1O[C@@H]([C@@H](CC)C(=O)NCC2COCCOCCOCCOCCO2)CC[C@@H]1C)[C@H]1O[C@]2(C=C[C@@H](O)[C@]3(CC[C@@](C)([C@H]4CC[C@](O)(CC)[C@H](C)O4)O3)O2)[C@H](C)C[C@@H]1C (stereo not given in full) | 23.2 | 24.1 | 3.69 | 1.16 | 1.16 | 0.35 | 8.5 | 1.35 | 27 | 1.3 | 31.3 | –

Now from value to molecule, other results behind:

IC50 [4] [µM] | IC50 [11] [µM] | Structure (SMILES) | Ratio IC50 [1] | Ratio IC50 [2] | Ratio IC50 [3] | Ratio IC50 [5] | IC50 [6] [µM] | Ratio IC50 [7] | IC50 [8] [µM] | Ratio IC50 [9] | IC50 [10] [µM] | further results
2 | 8.1 | CC[C@@H](C(=O)[C@@H](C)[C@@H](O)[C@H](C)[C@@H]1O[C@@H]([C@@H](CC)C(=O)Nc2ccc(NC(=O)[C@H](CC)[C@H]3CC[C@H](C)[C@H]([C@@H](C)[C@H](O)[C@H](C)C(=O)[C@H](CC)[C@H]4O[C@]5(C=C[C@@H](O)[C@]6(CC[C@@](C)([C@H]7CC[C@](O)(CC)[C@H](C)O7)O6)O5)[C@H](C)C[C@@H]4C)O3)cc2)CC[C@@H]1C)[C@H]1O[C@]2(C=C[C@@H](O)[C@]3(CC[C@@](C)([C@H]4CC[C@](O)(CC)[C@H](C)O4)O3)O2)[C@H](C)C[C@@H]1C | 7.2 | 7.99 | 1.26 | 0.35 | 2.8 | 10.07 | 16.1 | 2.49 | 20.2 | –
0.04 | 0.17 | COc1cccc2c1C(=O)c1c(O)c3c(c(O)c1C2=O)C[C@@](O)(C(=O)CO)C[C@@H]3O[C@H]1C[C@H](N)[C@H](O)[C@H](C)O1 [DOXORUBICIN] | 0.07 | 44.5 | 0.27 | 37.94 | 6.5 | 12 | 1.8 | 2.82 | 0.5 | –
4.4 | 32.5 | CC[C@@H](C(=O)[C@@H](C)[C@@H](O)[C@H](C)[C@@H]1O[C@@H]([C@@H](CC)C(=O)NCCc2c[nH]cn2)CC[C@@H]1C)[C@H]1O[C@]2(C=C[C@@H](O)[C@]3(CC[C@@](C)([C@H]4CC[C@](O)(CC)[C@H](C)O4)O3)O2)[C@H](C)C[C@@H]1C | 0.99 | 7.46 | 1.04 | 1.07 | 34.8 | 7.79 | 33.1 | 1.06 | 34.5 | –
